Where a SMILES comes first, the peptide text is derived from it.
Molecular target: T1, UDP-N-acetylglucosamine--peptide N-acetylglucosaminyltransferase 110 kDa subunit (Homo sapiens) (UniProt O15294)
T1 sequence (whole entry): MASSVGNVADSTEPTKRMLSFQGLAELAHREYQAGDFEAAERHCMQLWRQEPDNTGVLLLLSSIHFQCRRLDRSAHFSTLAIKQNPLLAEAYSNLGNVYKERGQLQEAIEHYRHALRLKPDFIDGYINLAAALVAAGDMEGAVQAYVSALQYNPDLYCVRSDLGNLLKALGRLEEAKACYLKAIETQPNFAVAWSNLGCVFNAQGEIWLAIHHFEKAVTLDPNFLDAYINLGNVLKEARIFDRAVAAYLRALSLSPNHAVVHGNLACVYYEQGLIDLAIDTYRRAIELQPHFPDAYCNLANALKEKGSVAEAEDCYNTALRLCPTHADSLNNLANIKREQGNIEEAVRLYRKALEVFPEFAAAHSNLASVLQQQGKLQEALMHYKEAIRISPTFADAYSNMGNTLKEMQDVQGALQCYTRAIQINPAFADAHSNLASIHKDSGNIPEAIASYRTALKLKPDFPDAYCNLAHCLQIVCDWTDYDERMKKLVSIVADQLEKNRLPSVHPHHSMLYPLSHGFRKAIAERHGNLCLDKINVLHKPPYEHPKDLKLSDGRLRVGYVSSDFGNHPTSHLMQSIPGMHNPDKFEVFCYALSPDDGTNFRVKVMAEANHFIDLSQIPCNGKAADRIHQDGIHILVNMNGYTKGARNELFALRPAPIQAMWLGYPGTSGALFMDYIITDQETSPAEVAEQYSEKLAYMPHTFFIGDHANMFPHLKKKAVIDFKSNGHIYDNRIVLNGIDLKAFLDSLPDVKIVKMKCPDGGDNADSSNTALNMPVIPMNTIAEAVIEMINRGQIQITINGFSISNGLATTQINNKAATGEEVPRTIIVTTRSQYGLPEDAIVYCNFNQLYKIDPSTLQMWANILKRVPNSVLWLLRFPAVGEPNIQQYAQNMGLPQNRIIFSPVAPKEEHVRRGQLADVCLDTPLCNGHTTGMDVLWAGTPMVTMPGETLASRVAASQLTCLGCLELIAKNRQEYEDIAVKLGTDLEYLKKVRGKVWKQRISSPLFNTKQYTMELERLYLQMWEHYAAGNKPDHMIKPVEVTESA
Experiment: Binding affinity to human OGT expressed in Escherichia coli […] cells assessed as alpha-FLAG-HRP activity relative to alpha-A-crystallin peptide by azido-ELISA
Settings: BL21-DE3
Summary of the method: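 Biotinylated peptides are reacted at saturating levels with Ni-column-purified human OGT from E. coli BL21(DE3), plus UDP-GlcNAz 62.5 μM, MgCl2 12.5 μM and β-mercaptoethanol 1 mM, for 4 h at 37 °C. Reactions are stopped with pH 4.5 sodium acetate and captured on NeutrAvidin. Product is tagged with phosphine-FLAG, detected by anti-FLAG-HRP/TMB at A450, normalized to the parent peptide after Ala-peptide background subtraction. Data are from 3 experiments, each in triplicate.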

Row | Activity | Compound
1 | 0.4 | CC(C)[C@H](NC(=O)[C@@H]1CCCN1C(=O)[C@H](C)NC(=O)[C@H](C)N)C(=O)N[C@@H](CO)C(=O)N[C@@H](CCCNC(=N)N)C(=O)N[C@@H](CCC(=O)O)C(=O)N[C@@H](CCC(=O)O)C(=O)N[C@@H](CCCCN)C(=O)O (H-AAPVSREEK-OH)
2 | 0.5 | CC(C)[C@H](NC(=O)[C@@H]1CCCN1C(=O)[C@H](CCC(=O)O)NC(=O)[C@H](C)N)C(=O)N[C@@H](CO)C(=O)N[C@@H](CCCNC(=N)N)C(=O)N[C@@H](CCC(=O)O)C(=O)N[C@@H](CCC(=O)O)C(=O)N[C@@H](CCCCN)C(=O)O (H-AEPVSREEK-OH)
3 | 0.1 | CC[C@H](C)[C@H](NC(=O)[C@H](C)N)C(=O)N1CCC[C@H]1C(=O)N[C@@H](C)C(=O)N[C@@H](CO)C(=O)N[C@@H](CCCNC(=N)N)C(=O)N[C@@H](CCC(=O)O)C(=O)N[C@@H](CCC(=O)O)C(=O)N[C@@H](CCCCN)C(=O)O (H-AIPASREEK-OH)
4 | 0.2 | CC[C@H](C)[C@H](NC(=O)[C@H](C)N)C(=O)N1CCC[C@H]1C(=O)N[C@@H](CCC(=O)O)C(=O)N[C@@H](CO)C(=O)N[C@@H](CCCNC(=N)N)C(=O)N[C@@H](CCC(=O)O)C(=O)N[C@@H](CCC(=O)O)C(=O)N[C@@H](CCCCN)C(=O)O (H-AIPESREEK-OH)
5 | 0.3 | CC[C@H](C)[C@H](NC(=O)[C@@H]1CCCN1C(=O)[C@@H](NC(=O)[C@H](C)N)[C@@H](C)CC)C(=O)N[C@@H](CO)C(=O)N[C@@H](CCCNC(=N)N)C(=O)N[C@@H](CCC(=O)O)C(=O)N[C@@H](CCC(=O)O)C(=O)N[C@@H](CCCCN)C(=O)O (H-AIPISREEK-OH)
6 | 0 | CC[C@H](C)[C@H](NC(=O)[C@H](C)N)C(=O)N1CCC[C@H]1C(=O)N[C@H](C(=O)N[C@@H](CO)C(=O)N[C@@H](CCC(=O)O)C(=O)N[C@@H](CCC(=O)O)C(=O)N[C@@H](CCC(=O)O)C(=O)N[C@@H](CCCCN)C(=O)O)C(C)C (H-AIPVSEEEK-OH)
7 | 5 | CC[C@H](C)[C@H](NC(=O)[C@H](C)N)C(=O)N1CCC[C@H]1C(=O)N[C@H](C(=O)N[C@@H](CO)C(=O)N[C@@H](CCCNC(=N)N)C(=O)N[C@@H](C)C(=O)N[C@@H](CCC(=O)O)C(=O)N[C@@H](CCCCN)C(=O)O)C(C)C (H-AIPVSRAEK-OH)
8 | 0.6 | CC[C@H](C)[C@H](NC(=O)[C@H](C)N)C(=O)N1CCC[C@H]1C(=O)N[C@H](C(=O)N[C@@H](CO)C(=O)N[C@@H](CCCNC(=N)N)C(=O)N[C@@H](CCC(=O)O)C(=O)N[C@@H](C)C(=O)N[C@@H](CCCCN)C(=O)O)C(C)C (H-AIPVSREAK-OH)
9 | 1 | CC[C@H](C)[C@H](NC(=O)[C@H](C)N)C(=O)N1CCC[C@H]1C(=O)N[C@H](C(=O)N[C@@H](CO)C(=O)N[C@@H](CCCNC(=N)N)C(=O)N[C@@H](CCC(=O)O)C(=O)N[C@@H](CCC(=O)O)C(=O)N[C@@H](CCCCN)C(=O)O)C(C)C (H-AIPVSREEK-OH)
10 | 0.2 | CC[C@H](C)[C@H](NC(=O)[C@H](C)N)C(=O)N1CCC[C@H]1C(=O)N[C@H](C(=O)N[C@@H](CO)C(=O)N[C@@H](CCCNC(=N)N)C(=O)N[C@@H](CCC(=O)O)C(=O)N[C@@H](CCCNC(=N)N)C(=O)N[C@@H](CCCCN)C(=O)O)C(C)C (H-AIPVSRERK-OH)
11 | 0.6 | CC[C@H](C)[C@H](NC(=O)[C@H](C)N)C(=O)N1CCC[C@H]1C(=O)N[C@H](C(=O)N[C@@H](CO)C(=O)N[C@@H](CCCNC(=N)N)C(=O)N[C@@H](CCCNC(=N)N)C(=O)N[C@@H](CCC(=O)O)C(=O)N[C@@H](CCCCN)C(=O)O)C(C)C (H-AIPVSRREK-OH)
12 | 0.1 | CC(C)[C@H](NC(=O)[C@@H]1CCCN1C(=O)[C@@H]1CCCN1C(=O)[C@H](C)N)C(=O)N[C@@H](CO)C(=O)N[C@@H](CCCNC(=N)N)C(=O)N[C@@H](CCC(=O)O)C(=O)N[C@@H](CCC(=O)O)C(=O)N[C@@H](CCCCN)C(=O)O (H-APPVSREEK-OH)
13 | 0 | CC(C)[C@H](NC(=O)[C@@H]1CCCN1C(=O)[C@H](CCCNC(=N)N)NC(=O)[C@H](C)N)C(=O)N[C@@H](CO)C(=O)N[C@@H](CCCNC(=N)N)C(=O)N[C@@H](CCC(=O)O)C(=O)N[C@@H](CCC(=O)O)C(=O)N[C@@H](CCCCN)C(=O)O (H-ARPVSREEK-OH)
14 | 1 | CC[C@H](C)[C@H](NC(=O)[C@@H](N)CCC(=O)O)C(=O)N1CCC[C@H]1C(=O)N[C@H](C(=O)N[C@@H](CO)C(=O)N[C@@H](CCCNC(=N)N)C(=O)N[C@@H](CCC(=O)O)C(=O)N[C@@H](CCC(=O)O)C(=O)N[C@@H](CCCCN)C(=O)O)C(C)C (H-EIPVSREEK-OH)
15 | 1.6 | CC[C@H](C)[C@H](N)C(=O)N[C@H](C(=O)N1CCC[C@H]1C(=O)N[C@H](C(=O)N[C@@H](CO)C(=O)N[C@@H](CCCNC(=N)N)C(=O)N[C@@H](CCC(=O)O)C(=O)N[C@@H](CCC(=O)O)C(=O)N[C@@H](CCCCN)C(=O)O)C(C)C)[C@@H](C)CC (H-IIPVSREEK-OH)

The next lines start with the compound.

Row | Compound | Activity
16 | CC[C@H](C)[C@H](NC(=O)[C@H](C)N)C(=O)N[C@@H](C)C(=O)N[C@H](C(=O)N[C@@H](CO)C(=O)N[C@@H](CCCNC(=N)N)C(=O)N[C@@H](CCC(=O)O)C(=O)N[C@@H](CCC(=O)O)C(=O)N[C@@H](CCCCN)C(=O)O)C(C)C (H-AIAVSREEK-OH) | 0.1
17 | CC[C@H](C)[C@H](NC(=O)[C@H](C)N)C(=O)N[C@@H](CCC(=O)O)C(=O)N[C@H](C(=O)N[C@@H](CO)C(=O)N[C@@H](CCCNC(=N)N)C(=O)N[C@@H](CCC(=O)O)C(=O)N[C@@H](CCC(=O)O)C(=O)N[C@@H](CCCCN)C(=O)O)C(C)C (H-AIEVSREEK-OH) | 0
18 | CC[C@H](C)[C@H](NC(=O)[C@H](C)N)C(=O)N1CCC[C@H]1C(=O)N1CCC[C@H]1C(=O)N[C@@H](CO)C(=O)N[C@@H](CCCNC(=N)N)C(=O)N[C@@H](CCC(=O)O)C(=O)N[C@@H](CCC(=O)O)C(=O)N[C@@H](CCCCN)C(=O)O (H-AIPPSREEK-OH) | 0.1
19 | CC[C@H](C)[C@H](NC(=O)[C@H](C)N)C(=O)N1CCC[C@H]1C(=O)N[C@@H](CCCNC(=N)N)C(=O)N[C@@H](CO)C(=O)N[C@@H](CCCNC(=N)N)C(=O)N[C@@H](CCC(=O)O)C(=O)N[C@@H](CCC(=O)O)C(=O)N[C@@H](CCCCN)C(=O)O (H-AIPRSREEK-OH) | 0
20 | CC[C@H](C)[C@H](NC(=O)[C@H](C)N)C(=O)N1CCC[C@H]1C(=O)N[C@H](C(=O)N[C@@H](CO)C(=O)N[C@@H](C)C(=O)N[C@@H](CCC(=O)O)C(=O)N[C@@H](CCC(=O)O)C(=O)N[C@@H](CCCCN)C(=O)O)C(C)C (H-AIPVSAEEK-OH) | 0
21 | CC[C@H](C)[C@H](NC(=O)[C@H](CO)NC(=O)[C@@H](NC(=O)[C@@H]1CCCN1C(=O)[C@@H](NC(=O)[C@H](C)N)[C@@H](C)CC)C(C)C)C(=O)N[C@@H](CCC(=O)O)C(=O)N[C@@H](CCC(=O)O)C(=O)N[C@@H](CCCCN)C(=O)O (H-AIPVSIEEK-OH) | 0.1
22 | CC[C@H](C)[C@H](NC(=O)[C@H](C)N)C(=O)N1CCC[C@H]1C(=O)N[C@H](C(=O)N[C@@H](CO)C(=O)N1CCC[C@H]1C(=O)N[C@@H](CCC(=O)O)C(=O)N[C@@H](CCC(=O)O)C(=O)N[C@@H](CCCCN)C(=O)O)C(C)C (H-AIPVSPEEK-OH) | 0
23 | CC[C@H](C)[C@H](NC(=O)[C@H](CCC(=O)O)NC(=O)[C@H](CCCNC(=N)N)NC(=O)[C@H](CO)NC(=O)[C@@H](NC(=O)[C@@H]1CCCN1C(=O)[C@@H](NC(=O)[C@H](C)N)[C@@H](C)CC)C(C)C)C(=O)N[C@@H](CCCCN)C(=O)O (H-AIPVSREIK-OH) | 0.1
24 | CC[C@H](C)[C@H](NC(=O)[C@H](C)N)C(=O)N1CCC[C@H]1C(=O)N[C@H](C(=O)N[C@@H](CO)C(=O)N[C@@H](CCCNC(=N)N)C(=O)N[C@@H](CCC(=O)O)C(=O)N1CCC[C@H]1C(=O)N[C@@H](CCCCN)C(=O)O)C(C)C (H-AIPVSREPK-OH) | 0.3
25 | CC[C@H](C)[C@H](NC(=O)[C@H](C)N)C(=O)N1CCC[C@H]1C(=O)N[C@H](C(=O)N[C@@H](CO)C(=O)N[C@@H](CCCNC(=N)N)C(=O)N1CCC[C@H]1C(=O)N[C@@H](CCC(=O)O)C(=O)N[C@@H](CCCCN)C(=O)O)C(C)C (H-AIPVSRPEK-OH) | 4.7
26 | CC[C@H](C)[C@H](NC(=O)[C@H](C)N)C(=O)N[C@@H](CCCNC(=N)N)C(=O)N[C@H](C(=O)N[C@@H](CO)C(=O)N[C@@H](CCCNC(=N)N)C(=O)N[C@@H](CCC(=O)O)C(=O)N[C@@H](CCC(=O)O)C(=O)N[C@@H](CCCCN)C(=O)O)C(C)C (H-AIRVSREEK-OH) | 0.2
